Active and inactive are the calls of the source. No cut-off for these calls is given here.
Key:
[1] = molecular target: Macrophage migration inhibitory factor (Rattus norvegicus) (UniProt P30904); experiment: Binding affinity to MIF in Wistar rat isolated heart by Western blot analysis; format: tissue-based
How it was run: (§1)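 BTZO-12-type sensor chip probed with rat heart protein; bound protein recovered by microrecovery elution, then identified by silver staining and by western blot with anti-MIF antibody.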
Target sequence in this assay (P30904 2-115 limits assumed): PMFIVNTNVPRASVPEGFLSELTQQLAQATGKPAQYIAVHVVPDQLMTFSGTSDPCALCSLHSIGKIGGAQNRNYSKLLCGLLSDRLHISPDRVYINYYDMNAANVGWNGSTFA

[2] = molecular target: Macrophage migration inhibitory factor (Rattus norvegicus) (UniProt P30904); experiment: Binding affinity to MIF in Wistar rat isolated heart by silver staining based assay; format: tissue-based; how it was run: as §1
Target sequence in this assay (P30904 2-115 limits assumed): as above

[3] = molecular target: Macrophage migration inhibitory factor (Rattus norvegicus) (UniProt P30904); experiment: Binding affinity to rat C-terminal His-tagged MIF expressed in Escherichia coli BL21 (DE3) by SPR analysis
How it was run: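 Sensor chip carrying immobilized BTZO-12; MIF (wild type or point mutants) passed over it and specific binding monitored by surface plasmon resonance.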
Target sequence in this assay (P30904 2-115 limits assumed): as above

[4] = molecular target: Macrophage migration inhibitory factor (Rattus norvegicus) (UniProt P30904); experiment: Binding affinity to MIF in Wistar rat isolated heart by SPR analysis; format: tissue-based; how it was run: as §1
Target sequence in this assay (P30904 2-115 limits assumed): as above

[5] = tested on: Antioxidant response element; experiment: Induction of rat ARE activity expressed in rat H9c2 cells assessed as increase in ARE luciferase activity measured after 24 hrs by steady-glo luciferase Assay; format: cell-based
How it was run: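 H9c2 cells transiently transfected with pGL3-ARE-Luc or pGL3-mARE-Luc, compound exposure 24 hr, luciferase read by Steady-Glo. MEC2.0 is the concentration giving a doubling of luciferase activity. Mean ± SD, n = 4.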

Cardiac muscle cell = experiment: Cytoprotective activity against serum deprivation-induced neonatal Wistar rat cardiomyocyte death assessed as increase in cell viability measured after 4 days by WST-8 assay; format: functional; conditions: time 4 day
How it was run: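 Primary neonatal rat cardiomyocytes were isolated by proteinase digestion, with preplating to remove adherent non-myocytes. Death was induced by serum deprivation at low density (3×10^5 cells/ml) for 4 days with compound present. Viability was read by WST-8. MEC1.5 is the concentration giving a 50% rise in viability. n = 3.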

[6] = molecular target: Macrophage migration inhibitory factor (Rattus norvegicus) (UniProt P30904); experiment: Induction of MIF-stimulated ARE activity in rat H9c2 cells assessed as increase in GST Ya expression at 3 uM incubated for 24 hrs by RT-qPCR analysis; format: cell-based
Target sequence in this assay (P30904 2-115 limits assumed): as above

[7] = tested on: Antioxidant response element; experiment: Induction of ARE activity in serum-deprived neonatal Wistar rat cardiomyocytes assessed as increase in GST Ya expression up to 400 nM measured after 24 hrs by Western blot analysis; format: cell-based; conditions: Cardiomyocyte
How it was run: (§2)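 Neonatal rat cardiomyocytes exposed to samples or vehicle in M-199 with 1% penicillin-streptomycin, no serum, for 24 hr. GST Ya and HO-1 mRNA measured by real-time qPCR (mean ± SD, n = 3); protein by western blot with β-actin as control.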

[8] = molecular target: Macrophage migration inhibitory factor (Rattus norvegicus) (UniProt P30904); experiment: Induction of MIF-stimulated ARE activity in rat H9c2 cells assessed as increase in HO-1 expression at 3 uM incubated for 6 hrs by RT-qPCR analysis; format: cell-based
Target sequence in this assay (P30904 2-115 limits assumed): as above

[9] = molecular target: Macrophage migration inhibitory factor (Rattus norvegicus) (UniProt P30904); experiment: Inhibition of recombinant rat MIF expressed in Escherichia coli BL21 (DE3) assessed as reduction in tautomerase activity at 30 uM using L-dopachrome carboxy-methyl ester as substrate by spectrophotometry relative to control
How it was run: (§3)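 Purified recombinant rat MIF tautomerase assayed with purified L-dopachrome carboxy-methyl ester as substrate in pH 6.0 buffer; rate taken over the initial 30 s. Mean ± SD, n = 4.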

[10] = tested on: Antioxidant response element; experiment: Induction of ARE activity in serum-deprived neonatal Wistar rat cardiomyocytes assessed as increase in HO-1 expression up to 400 nM measured after 24 hrs by Western blot analysis; format: cell-based; conditions: Cardiomyocyte; how it was run: as §2
[11] = tested on: Antioxidant response element; experiment: Induction of rat ARE activity expressed in MIF-stimulated rat H9c2 cells assessed as increase in ARE luciferase activity at 1 uM measured after 24 hrs by steady-glo luciferase Assay; format: cell-based
How it was run: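 H9c2 cells transiently transfected with pGL3-ARE-Luc (rat GST Ya ARE) or mutant-ARE control plasmid, then treated with rMIF with or without 1 μM compound for 24 hr. Luciferase by Steady-Glo; mean ± SD, n = 4.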

[12] = tested on: Antioxidant response element; experiment: Induction of ARE activity in serum-deprived neonatal Wistar rat cardiomyocytes assessed as increase in HO-1 mRNA level up to 3 uM measured after 24 hrs by RT-qPCR analysis; format: cell-based; conditions: Cardiomyocyte; how it was run: as §2
[13] = tested on: Antioxidant response element; experiment: Induction of ARE activity in serum-deprived neonatal Wistar rat cardiomyocytes assessed as increase in GST Ya mRNA level up to 3 uM measured after 24 hrs by RT-qPCR analysis; format: cell-based; conditions: Cardiomyocyte; how it was run: as §2
Rattus norvegicus [14] = experiment: (§4) Cardioprotective effect against ischemia reperfusion injury in Wistar rat myocardial infarction model assessed as area at risk at 10 mg/kg, ip administered 1 hr prior to LAD occlusion and 2 and 8 hr after reperfusion and measured after 24 hrs by Evans blue dye based assay (reference value: 46 +/- 3%); format: functional; conditions: time 25 hrs
How it was run: (§5)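 Anaesthetized rats; LAD coronary occlusion 25 min followed by 24 hr reperfusion. Compound 10 mg/kg i.p. given 1 hr before occlusion and 2 and 8 hr after reperfusion; vehicle controls, n = 13. Area at risk given as % of LV, infarct size as % of area at risk. Mean ± SEM.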

Rattus norvegicus [15] = experiment: as §4, with “reduction in infarct size” for “area at risk”, “relative to control” for “(reference value: 46 +/- 3%)”; format: functional; parameters: scale not given: the % may be the effect or the level left; conditions: time 25 hrs; how it was run: as §5
[16] = molecular target: Macrophage migration inhibitory factor (Rattus norvegicus) (UniProt P30904); experiment: Binding affinity to recombinant rat MIF expressed in Escherichia coli BL21 (DE3) by chromatography
[17] = molecular target: Macrophage migration inhibitory factor (Rattus norvegicus) (UniProt P30904); experiment: Binding affinity to MIF in Wistar rat isolated heart by chromatography; format: tissue-based
[18] = molecular target: Macrophage migration inhibitory factor (Rattus norvegicus) (UniProt P30904); experiment: Inhibition of [3H]-BTZO-1 binding to recombinant rat C-terminal His-tagged MIF expressed in Escherichia coli BL21 (DE3) at 100 uM measured after 3 hrs by SPA relative to control
Target sequence in this assay (P30904 whole entry, looked up): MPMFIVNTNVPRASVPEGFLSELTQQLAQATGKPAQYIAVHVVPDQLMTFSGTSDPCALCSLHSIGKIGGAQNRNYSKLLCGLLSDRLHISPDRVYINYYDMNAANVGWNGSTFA

[19] = molecular target: Macrophage migration inhibitory factor (Rattus norvegicus, UniProt P30904); experiment: Inhibition of recombinant rat MIF expressed in Escherichia coli BL21 (DE3) assessed as reduction in tautomerase activity using L-dopachrome carboxy-methyl ester as substrate by spectrophotometry; how it was run: as §3
Sequence of Macrophage migration inhibitory factor (P30904 2-115 limits assumed): as the sequence (P30904 2-115 limits assumed) above

[20] = molecular target: Macrophage migration inhibitory factor (Rattus norvegicus) (UniProt P30904); experiment: Inhibition of [3H]-BTZO-1 binding to recombinant rat C-terminal His-tagged MIF expressed in Escherichia coli BL21 (DE3) measured after 3 hrs by SPA
Target sequence in this assay (P30904 whole entry, looked up): as the sequence (P30904 whole entry, looked up) above

| Structure (SMILES) | MEC2 [5] | MEC1.5 (Cardiac muscle cell) | inhibition [9] | also measured |
| --- | --- | --- | --- | --- |
| NCCCCCCNC(=O)c1cccc(-c2nc(=O)c3ccccc3s2)n1 | 1.1 µM | – | – | Activity [1]: Active; Activity [2]: Active; Activity [3]: Active; Activity [4]: Active |
| Cc1cc(C)c2sc(-c3ccccn3)nc(=O)c2c1 | > 10 µM | >1000 nM | – | – |
| Cc1cccc2c(=O)nc(-c3ccccn3)sc12 | > 10 µM | >1000 nM | 6% | Activity [6]: inactive; Activity [7]: inactive; Activity [8]: inactive; Activity [10]: inactive; Activity [11]: inactive |
| Cc1cccc2c(=O)nc(-c3cccc(C(=O)NCCCCCCN)n3)sc12 | > 10 µM | – | – | Activity [3]: inactive; Activity [4]: inactive |
| O=C(O)CCc1cccc(-c2nc(=O)c3ccccc3s2)n1 | 2.3 µM | 39 nM | 14% | Activity [12]: Active; Activity [13]: Active; Activity [7]: Active; Activity [10]: Active; Activity (Rattus norvegicus [14]): 48%; Activity (Rattus norvegicus [15]): 45%; Activity [5]: Dose-Dependent Effect |
| O=C(O)CCOCCCc1ccc(-c2nc(=O)c3ccccc3s2)nc1 | 1.6 µM | 39 nM | – | Activity [16]: Active; Activity [17]: Active |
| O=C1NC(c2ccccn2)Sc2ccccc21 (stereo not drawn) [BTZO-4] | > 10 µM | >1000 nM | 3% | – |
| O=C(O)CCOCCCc1cccc(-c2nc(=O)c3ccccc3s2)n1 | 2.2 µM | 53 nM | – | Activity [16]: Active; Activity [17]: Active |
| O=c1nc(-c2cccnc2)sc2ccccc12 | 0.8 µM | 39 nM | 12% | – |
| Cc1c(C)c2c(c(C)c1O)CCC(C)(C(=O)O)O2 (stereo not drawn) [TROLOX] | – | 160000 nM | – | – |
| COC(=O)CC1CC(c2ccc(O)cc2)=NO1 (stereo not drawn) | > 30 µM | – | 30% | inhibition [18]: 12%; IC50 [19]: 68 µM |
| CC(C)(C)c1cc(O)ccc1O [E319] | 5.7 µM | – | – | IC50 [20]: 1.1 µM; IC50 [19]: > 30 µM |
| O=C(O)CCOCCCc1cccc(-c2nc(=O)c3cccnc3s2)n1 | > 10 µM | >1000 nM | – | Activity [16]: inactive |
| C[S@+]([O-])CCCCN=C=S | 4.4 µM | – | – | – |
| CCCCC/C=C/C=C1/C(=O)C=C[C@@H]1C/C=C\CCCC(=O)O | 7.3 µM | – | – | IC50 [20]: 3.6 µM; IC50 [19]: 3.7 µM |
| O=c1nc(-c2ccccn2)sc2ncccc12 | > 10 µM | >1000 nM | 5% | – |
| C[S@@+]([O-])CCCCN=C=S [L-SULFORAPHANE] | – | – | – | IC50 [20]: 25 µM; IC50 [19]: 4.4 µM |
| Cc1cc(C)c2sc(-c3cccc(CCCOCCC(=O)O)n3)nc(=O)c2c1 | > 10 µM | >1000 nM | – | Activity [16]: inactive |
| O=C(O)CCOCCCc1cccc(C2NC(=O)c3ccccc3S2)n1 (stereo not drawn) | > 10 µM | >1000 nM | – | Activity [16]: inactive |
